# In ChEMBL document CHEMBL4130526, “Structure-Activity Relationship Study of Leucyl-3-epi-deoxynegamycin for Potent Premature Termination Codon Readthrough” (ACS Med Chem Lett, 2017):
# Key:
# [1] = organism: Mus musculus; assay: (§1) Mutation read through activity at premature termination codon TGA-containing mouse dystrophin gene exon 23 nucleotide sequence expressed in African green monkey COS7 cells assessed as ratio of luciferase activity to beta-galactosidase activity at 200 uM after 48 hrs by dual luciferase reporter gene assay relative to control; type: cell-based
# In short: (§2)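 COS-7 cells carrying a dual-reporter plasmid (β-galactosidase and luciferase genes joined by a TGA-containing stop sequence). Compounds were tested at 200 μM; the dose-dependent series ran 10–200 μM. Activity is reported as a ratio relative to D-MEM control, as mean ± SD, n = 3.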
# [2] = system: NHDF; assay: Cytotoxicity against HDF assessed as reduction in cell viability at 200 uM after 48 hrs by WST1 assay; type: cell-based; details: human
# [3] = system: COS-7; assay: Cytotoxicity against African green monkey COS7 cells assessed as reduction in cell viability at 200 uM after 48 hrs by WST1 assay; type: cell-based; details: chlorocebus aethiops, cos-7, 48 h
# [4] = organism: Mus musculus; assay: as §1, with “TAG-containing” for “TGA-containing”; type: cell-based
# [5] = organism: Mus musculus; assay: as §1, with “TAA-containing” for “TGA-containing”; type: cell-based
# [6] = organism: Mus musculus; assay: as §1, with “activity” for “activity at 200 uM”; type: cell-based; in short: as §2
# [7] = organism: Mus musculus; assay: as §1, with “control relative to in-frame control containing TGG” for “control”; type: cell-based
# [8] = target: T1, Liver carboxylesterase (Sus scrofa, UniProt Q29550); assay: Prodrug conversion assessed as porcine liver esterase-mediated TCP-126 formation at 2 mM up to 6 hrs by RP-HPLC method; type: ADME; details: pig, isolated protein, 2000 µM, TDE = time-dependent effect
# T1 sequence (Q29550 whole entry): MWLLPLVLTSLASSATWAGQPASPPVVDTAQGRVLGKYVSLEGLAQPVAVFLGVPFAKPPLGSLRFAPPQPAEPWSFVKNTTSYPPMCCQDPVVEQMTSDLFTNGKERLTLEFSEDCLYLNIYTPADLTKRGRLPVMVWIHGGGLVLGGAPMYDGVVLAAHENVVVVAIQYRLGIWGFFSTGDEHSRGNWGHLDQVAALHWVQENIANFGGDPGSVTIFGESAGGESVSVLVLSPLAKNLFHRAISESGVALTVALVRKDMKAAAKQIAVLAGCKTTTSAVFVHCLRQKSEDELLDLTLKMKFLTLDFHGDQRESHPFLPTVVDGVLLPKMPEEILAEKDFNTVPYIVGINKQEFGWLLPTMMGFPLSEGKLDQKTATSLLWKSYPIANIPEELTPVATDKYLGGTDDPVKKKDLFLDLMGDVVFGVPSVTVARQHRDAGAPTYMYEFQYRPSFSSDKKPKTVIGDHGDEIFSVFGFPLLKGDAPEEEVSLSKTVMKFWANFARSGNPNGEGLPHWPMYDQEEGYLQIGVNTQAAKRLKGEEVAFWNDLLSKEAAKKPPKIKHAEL
# In short: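 Incubated with porcine liver esterase (110 units/mL) in 100 mM phosphate buffer, pH 7.4, at 37 °C. Reaction mixtures were analysed by RP-HPLC over time for conversion to the parent compound. The new metabolite peak was collected and identified by high-resolution MS.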
# [9] = system: Mus musculus; assay: Mutation read through activity in READ mouse on C57/BL6 background expressing premature termination codon TGA-containing mouse dystrophin gene exon 23 nucleotide sequence gene exon 23 assessed as ratio of luciferase activity to beta-galactosidase activity at 1 mg/20g body weight, sc administered daily for 7 days measured post last dose by dual luciferase reporter gene assay relative to control; type: functional
# In short: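 READ mice carry a dual reporter split by a PTC. Subcutaneous injection into the abdominal region at 1 mg in 0.2 mL saline per 20 g body weight, daily for 7 days. Negative control: saline. Positive control: arbekacin. Readthrough reported as mean ± SD.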
# [10] = system: Mus musculus; assay: Acute toxicity in B10 mouse assessed reduction in body weight at 10 mg/day/20g body weight, sc for 14 days and measured on day 1; type: organism-based; details: in vivo, 336 h
# In short: (§3)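 Single subcutaneous injection into the abdominal region of B10 mice at 10 mg day–1 20 g–1 body weight, given only once. Body weight tracked over 2 weeks. Treated group n = 4; saline-injected B10 mice (n = 3) served as controls.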
# [11] = system: Mus musculus; assay: Acute toxicity in B10 mouse assessed as change in body weight at 10 mg/day/20g body weight, sc for 14 days and measured on 1 to 7 and 14 days; type: organism-based; details: in vivo, 336 h; in short: as §3
# [12] = Stability in 100 mM phosphate buffer (pH 7.4) assessed as parent compound remaining at 200 uM measured after 6 hrs in absence of esterase by RP-HPLC and high-resolution mass spectrometry method
SMILES,fold change (FC) [1],Activity [2],Activity [3],also measured
COc1cccc(COC(=O)CN(C)NC(=O)C[C@H](CCCN)NC(=O)[C@@H](N)CC(C)C)c1,5.15,Non-Toxic,Non-Toxic,–
CC(C)C[C@H](N)C(=O)N[C@@H](CCCN)CC(=O)NN(C)CC(=O)O,2.25 to 2.72,Non-Toxic,Non-Toxic,fold change (FC) [4]: 1.3; fold change (FC) [5]: 1.11
CC(C)C[C@@H](N)C(=O)N[C@@H](CCCN)CC(=O)NN(C)CC(=O)O,1.3,–,–,–
CN(CC(=O)O)NC(=O)C[C@H](CCCN)NC(=O)CN,2.1,–,–,–
CC(C)C[C@H](N)C(=O)N[C@@H](CCCN)CC(=O)NN(C)CC(=O)OCc1ccccc1Br,8.84 to 8.89,Non-Toxic,Non-Toxic,"Activity [6]: Dose-dependent effect; fold change (FC) [4]: 2.55; fold change (FC) [5]: 1.22; Activity [7]: 2.69%; Drug metabolism [8]: Tde; fold change (FC) [9]: 1.59; Activity [10]: Toxic; Activity [11]: Non-Toxic; remaining at 6 h, 200 µM [12]: 99%"
CC(C)C[C@H](N)C(=O)N[C@@H](CCCN)CC(=O)NN(C)CC(=O)OCc1ccccc1[N+](=O)[O-],9.15,Non-Toxic,Non-Toxic,–
CN[C@@H]1[C@@H](O)[C@@H](O[C@H]2[C@H](O)[C@@H](O[C@H]3O[C@H]([C@H](C)O)[C@@H](O)[C@H](O)[C@H]3N)[C@H](N)C[C@@H]2N)OC[C@]1(C)O,7.2,Non-Toxic,Non-Toxic,–
CC(C)C[C@H](O)C(=O)N[C@@H](CCCN)CC(=O)NN(C)CC(=O)O,1.33,–,–,–
CC(C)C[C@H](N)C(=O)N[C@@H](CCCN)CC(=O)NN(C)CC(=O)OCc1cccc(Cl)c1,5.37,Non-Toxic,Non-Toxic,–
CC(C)C[C@H](N)C(=O)N[C@@H](CCCN)CC(=O)NN(C)CC(=O)OCc1ccccc1,8.92,Non-Toxic,Non-Toxic,–
CN(CC(=O)O)NC(=O)C[C@H](N)C[C@@H](O)CN,1.54,–,–,–
NCC[C@H](O)C(=O)N[C@@H]1C[C@H](N)[C@@H](O[C@H]2O[C@H](CN)CC[C@H]2N)[C@H](O)[C@H]1O[C@H]1O[C@H](CO)[C@@H](O)[C@H](N)[C@H]1O [ARBEKACIN],–,–,–,fold change (FC) [9]: 1.94
CN(CC(=O)O)NC(=O)C[C@H](CCCN)NC(=O)[C@@H](N)Cc1ccccc1,2.13,–,–,–
CC(C)[C@H](N)C(=O)N[C@@H](CCCN)CC(=O)NN(C)CC(=O)O,1.87,–,–,–
CN(CC(=O)O)NC(=O)C[C@H](CCCN)NC(=O)[C@@H](N)Cc1ccc(O)cc1,1.92,–,–,–
